Data: ChEMBL document CHEMBL3351932, “Discovery of BI 207524, an indole diamide NS5B thumb pocket 1 inhibitor with improved potency for the potential treatment of chronic hepatitis C virus infection” (J Med Chem, 2014)
pEC50, pIC50: −log10 of the molar value.

Experiments:
[1] = Inhibition of HCV full-length NS5B polymerase; set-up: species or system Hepacivirus hominis
In short: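 Polymerase inhibition with full-length NS5B enzyme in a biochemical assay; IC50 averaged from duplicate measurements, at least two determinations.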

[2] = Inhibition of Hepatitis C virus genotype 1b Con1 NS5B RNA dependent RNA polymerase activity using Bright-Glo luciferase substrate by cell-based 1b luciferase reporter assay; set-up: species or system Hepatitis C virus (isolate Con1)
In short: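 Cell-based genotype 1b luciferase reporter replicon assay; EC50 determined in duplicate, values averaged over at least two determinations.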

[3] = Plasma concentration in rat at 4 mg/kg, po cassette dosing after 2 hrs; format: ADME, organism-based; set-up: dose 4 mg/kg, route oral
In short: (§1)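 Cassette screen: mixture of 4 compounds, each at 4 mg/kg, dosed orally to 2 rats; plasma sampled at 1 h and 2 h, solid-phase extracted and quantified by HPLC-UV or LC/MS against calibration standards in blank plasma (LOQ 7 ng/mL).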

[4] = Plasma concentration in rat at 4 mg/kg, po cassette dosing after 1 hr; format: ADME, organism-based; set-up: dose 4 mg/kg, route oral; in short: as §1
[5] = Half life in human liver microsomes; format: ADME
[6] = Half life in rat liver microsomes; format: ADME
[7] = Permeability across apical to basolateral side in human Caco2 cells; format: ADME, cell-based; conditions: Caco-2, read-out: permeability
[8] = Oral bioavailability in rat at 10 mg/kg; format: ADME, organism-based; conditions: in vivo
In short: (§2)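 Single-compound oral PK after overnight fast; 10 mg/kg given as suspension in 0.5% methylcellulose and 0.3% Tween-80, with or without 1% NMP as added solubilizer; N=3 per dose and route. Plasma kept on ice, centrifuged at 4°C, stored near -20°C, extracted by solid phase, quantified by HPLC-UV or LC/MS against blank-plasma standards (LOQ 7 ng/mL); non-compartmental analysis.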

[9] = AUC in rat at 10 mg/kg, po; format: ADME, organism-based; set-up: dose 10 mg/kg, route oral; conditions: plasma; in short: as §2
[10] = Mean residence time in rat at 10 mg/kg, po; format: ADME, organism-based; set-up: dose 10 mg/kg, route oral; conditions: in vivo; in short: as §2
[11] = Cmax in rat at 10 mg/kg, po; format: ADME, organism-based; set-up: dose 10 mg/kg, route oral; conditions: in vivo; in short: as §2
[12] = Volume of distribution at steady state in rat at 2 mg/kg, iv; format: ADME, organism-based; set-up: dose 2 mg/kg, route intravenous; conditions: in vivo, read-out: Vdss
In short: (§3)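 Fasted animals dosed IV by bolus at 2 mg/kg in 70% PEG-400:30% water; N=3 per dose and route. Plasma separated at 4°C, stored near -20°C, solid-phase extracted, assayed by HPLC-UV or LC/MS with blank-plasma calibration (r2 > 0.99, LOQ 7 ng/mL); parameters from non-compartmental analysis.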

[13] = Clearance in rat at 2 mg/kg, iv; format: ADME, organism-based; set-up: dose 2 mg/kg, route intravenous; conditions: in vivo; in short: as §3
[14] = Half life in rat at 2 mg/kg, iv; format: ADME, organism-based; set-up: dose 2 mg/kg, route intravenous; conditions: in vivo; in short: as §3

SMILES | pIC50 [1] | pEC50 [2] | concentration at 2 h [3] [nM] | concentration at 1 h [4] [nM] | half-life [5] [h] | Papp A→B [7] [×10⁻⁶ cm/s] | further results
Cc1cc(/C=C/C(=O)O)ccc1NC(=O)C1(NC(=O)c2ccc3c(C4CCCC4)c(-c4ccccn4)n(C)c3c2)CCC1 | 6.43 | 5.99 |  |  |  |  | 
Cn1c(-c2ccccn2)c(C2CCCC2)c2ccc(C(=O)NC3(C(=O)Nc4ccc(/C=C/C(=O)O)cc4F)CCC3)cc21 | 6.64 | 6.25 |  |  |  |  | 
Cn1c(-c2ccccn2)c(C2CCCC2)c2ccc(C(=O)NC3(C(=O)Nc4ccc(/C=C/C(=O)O)cc4Cl)CCC3)cc21 | 6.52 |  |  |  |  |  | 
Cn1c(-c2ccccn2)c(C2CCCC2)c2ccc(C(=O)NC3(C(=O)Nc4ccc(/C=C/C(=O)O)cc4C(F)(F)F)CCC3)cc21 | 5.65 | < 5.60 |  |  |  |  | 
Cn1c(-c2ccccn2)c(C2CCCC2)c2ccc(C(=O)NC3(C(=O)Nc4c(F)cc(/C=C/C(=O)O)cc4F)CCC3)cc21 | 5.88 | < 5.55 |  |  |  |  | 
Cn1c(-c2ccccn2)c(C2CCCC2)c2ccc(C(=O)NC3(C(=O)Nc4ccc(/C=C/C(=O)O)cc4O)CCC3)cc21 | 6.36 | 6.60 |  |  |  |  | 
Cc1cc(NC(=O)C2(NC(=O)c3ccc4c(C5CCCC5)c(-c5ccccn5)n(C)c4c3)CCC2)ccc1/C=C/C(=O)O | 7.16 | 7.10 |  |  |  |  | 
Cn1c(-c2ccccn2)c(C2CCCC2)c2ccc(C(=O)NC3(C(=O)Nc4ccc(/C=C/C(=O)O)c(F)c4)CCC3)cc21 | 7.21 | 6.89 |  |  |  |  | 
Cn1c(-c2ccccn2)c(C2CCCC2)c2ccc(C(=O)NC3(C(=O)Nc4ccc(/C=C/C(=O)O)c(Cl)c4)CCC3)cc21 | 7.00 | 6.96 |  |  |  |  | 
Cn1c(-c2ccccn2)c(C2CCCC2)c2ccc(C(=O)NC3(C(=O)Nc4ccc(/C=C/C(=O)O)c(C(F)(F)F)c4)CCC3)cc21 | 6.74 | 6.64 |  |  |  |  | 
Cn1c(-c2ccccn2)c(C2CCCC2)c2ccc(C(=O)NC3(C(=O)Nc4ccc(/C=C/C(=O)O)c(O)c4)CCC3)cc21 | 7.36 | 6.77 |  |  |  |  | 
COc1cc(NC(=O)C2(NC(=O)c3ccc4c(C5CCCC5)c(-c5ccccn5)n(C)c4c3)CCC2)ccc1/C=C/C(=O)O | 7.33 | 7.49 | 500 | 1100 | 1.37 |  | 
COc1cc(NC(=O)C2(NC(=O)c3ccc4c(C5CCCC5)c(-c5ccccn5)n(C)c4c3)CCC2)cc(OC)c1/C=C/C(=O)O | 6.47 | 8.10 |  | 400 |  | 17.6 | half-life [6]: 0.7 h
CCOc1cc(NC(=O)C2(NC(=O)c3ccc4c(C5CCCC5)c(-c5ccccn5)n(C)c4c3)CCC2)ccc1/C=C/C(=O)O | 7.32 | 7.62 | 400 | 900 | 1.07 | 19 | 
CCCOc1cc(NC(=O)C2(NC(=O)c3ccc4c(C5CCCC5)c(-c5ccccn5)n(C)c4c3)CCC2)ccc1/C=C/C(=O)O | 6.89 | 7.44 | 200 | 400 | 2.07 | 19 | 
CC(C)Oc1cc(NC(=O)C2(NC(=O)c3ccc4c(C5CCCC5)c(-c5ccccn5)n(C)c4c3)CCC2)ccc1/C=C/C(=O)O | 6.96 | 7.44 | 800 | 1300 | 1.9 | 19 | 

SMILES | pIC50 [1] | pEC50 [2] | concentration at 2 h [3] [nM] | concentration at 1 h [4] [nM] | half-life [5] [h] | Papp A→B [7] [×10⁻⁶ cm/s] | further results
CC(C)COc1cc(NC(=O)C2(NC(=O)c3ccc4c(C5CCCC5)c(-c5ccccn5)n(C)c4c3)CCC2)ccc1/C=C/C(=O)O | 6.38 | 7.26 |  |  | > 5 |  | 
Cn1c(-c2ccccn2)c(C2CCCC2)c2ccc(C(=O)NC3(C(=O)Nc4ccc(/C=C/C(=O)O)c(OCC5CC5)c4)CCC3)cc21 | 6.60 | 7.34 |  |  | 3.85 |  | 
Cn1c(-c2ccccn2)c(C2CCCC2)c2ccc(C(=O)NC3(C(=O)Nc4ccc(/C=C/C(=O)O)c(OC5CCC5)c4)CCC3)cc21 | 6.55 | 7.19 |  |  | 0.833 |  | 
COCCOc1cc(NC(=O)C2(NC(=O)c3ccc4c(C5CCCC5)c(-c5ccccn5)n(C)c4c3)CCC2)ccc1/C=C/C(=O)O | 7.25 | 7.57 |  |  | 1.45 |  | 
CCOc1cc(NC(=O)C2(NC(=O)c3ccc4c(C5CCCC5)c(-c5ccccc5)n(C)c4c3)CCC2)ccc1/C=C/C(=O)O | 6.39 | 7.68 |  |  |  |  | 
CCOc1cc(NC(=O)C2(NC(=O)c3ccc4c(C5CCCC5)c(-c5ccc(Cl)cn5)n(C)c4c3)CCC2)ccc1/C=C/C(=O)O | 6.48 | 7.59 | 300 | 500 | 1.35 | 18 | half-life [6]: 1.73 h
CCOc1cc(NC(=O)C2(NC(=O)c3ccc4c(C5CCCC5)c(-c5cccc(N)n5)n(C)c4c3)CCC2)ccc1/C=C/C(=O)O | 6.48 | 8.00 | 100 | 100 | 1.3 | 9.4 | 
CCOc1cc(NC(=O)C2(NC(=O)c3ccc4c(C5CCCC5)c(-c5cnccn5)n(C)c4c3)CCC2)ccc1/C=C/C(=O)O | 7.32 | 7.68 |  |  | 0.767 |  | 
CCOc1cc(NC(=O)C2(NC(=O)c3ccc4c(C5CCCC5)c(-c5ncc(Br)cn5)n(C)c4c3)CCC2)ccc1/C=C/C(=O)O | 6.34 | 7.72 | 2100 | 1800 | 2.57 | 13 | half-life [6]: 1.73 h
CCOc1cc(NC(=O)C2(NC(=O)c3ccc4c(C5CCCC5)c(-c5cnn(C)c5)n(C)c4c3)CCC2)ccc1/C=C/C(=O)O | 6.72 | 7.92 | 100 | 400 | 0.733 |  | 
CCOc1cc(NC(=O)C2(NC(=O)c3ccc4c(C5CCCC5)c(-c5nccs5)n(C)c4c3)CCC2)ccc1/C=C/C(=O)O | 6.82 | 7.92 |  |  | 0.6 |  | 
CCOc1cc(NC(=O)C(C)(C)NC(=O)c2ccc3c(C4CCCC4)c(-c4ncc(Cl)cn4)n(C)c3c2)ccc1/C=C/C(=O)O | 7.57 | 8.10 | 100 | 500 |  | 24 | 
CCOc1cc(NC(=O)C2(NC(=O)c3ccc4c(C5CCCC5)c(-c5ncc(Cl)cn5)n(C)c4c3)CC2)ccc1/C=C/C(=O)O | 6.42 | 7.47 |  |  | 3.25 |  | 
COCCOc1cc(NC(=O)C(C)(C)NC(=O)c2ccc3c(C4CCCC4)c(-c4ncc(Cl)cn4)n(C)c3c2)ccc1/C=C/C(=O)O | 6.70 | 8.00 |  | 200 | 2.15 | 12 | 
COCCOc1cc(NC(=O)C2(NC(=O)c3ccc4c(C5CCCC5)c(-c5ncc(Cl)cn5)n(C)c4c3)CCC2)ccc1/C=C/C(=O)O | 6.70 | 7.89 | 1100 | 1700 | > 5 | 17 | bioavailability [8]: 16%; AUC [9]: 10.6 µM·h; MRT [10]: 4.1 h; Cmax [11]: 4100 nM; Vd [12]: 0.29 L/kg; clearance [13]: 3.7 mL/min/kg; half-life [14]: 2.1 h
